Measurements taken from ChEMBL document CHEMBL4014339, “Discovery of 1,4-Benzodiazepine-2,5-dione (BZD) Derivatives as Dual Nucleotide Binding Oligomerization Domain Containing 1/2 (NOD1/NOD2) Antagonists Sensitizing Paclitaxel (PTX) To Suppress Lewis Lung Carcinoma (LLC) Growth in Vivo” (J Med Chem, 2017).

Experiments:
Format in all cases: cell-based
[1] = target: T1, Nucleotide-binding oligomerization domain-containing protein 1 (Homo sapiens) (UniProt Q9Y239); experiment: Antagonist activity at human NOD1 expressed in HEK-Blue cells assessed as inhibition of C12-iE-DAP-stimulated cell activation at 10 uM preincubated for 3 hrs followed by C12-iE-DAP addition measured after 20 hrs by SEAP reporter gene assay
T1 sequence (whole entry): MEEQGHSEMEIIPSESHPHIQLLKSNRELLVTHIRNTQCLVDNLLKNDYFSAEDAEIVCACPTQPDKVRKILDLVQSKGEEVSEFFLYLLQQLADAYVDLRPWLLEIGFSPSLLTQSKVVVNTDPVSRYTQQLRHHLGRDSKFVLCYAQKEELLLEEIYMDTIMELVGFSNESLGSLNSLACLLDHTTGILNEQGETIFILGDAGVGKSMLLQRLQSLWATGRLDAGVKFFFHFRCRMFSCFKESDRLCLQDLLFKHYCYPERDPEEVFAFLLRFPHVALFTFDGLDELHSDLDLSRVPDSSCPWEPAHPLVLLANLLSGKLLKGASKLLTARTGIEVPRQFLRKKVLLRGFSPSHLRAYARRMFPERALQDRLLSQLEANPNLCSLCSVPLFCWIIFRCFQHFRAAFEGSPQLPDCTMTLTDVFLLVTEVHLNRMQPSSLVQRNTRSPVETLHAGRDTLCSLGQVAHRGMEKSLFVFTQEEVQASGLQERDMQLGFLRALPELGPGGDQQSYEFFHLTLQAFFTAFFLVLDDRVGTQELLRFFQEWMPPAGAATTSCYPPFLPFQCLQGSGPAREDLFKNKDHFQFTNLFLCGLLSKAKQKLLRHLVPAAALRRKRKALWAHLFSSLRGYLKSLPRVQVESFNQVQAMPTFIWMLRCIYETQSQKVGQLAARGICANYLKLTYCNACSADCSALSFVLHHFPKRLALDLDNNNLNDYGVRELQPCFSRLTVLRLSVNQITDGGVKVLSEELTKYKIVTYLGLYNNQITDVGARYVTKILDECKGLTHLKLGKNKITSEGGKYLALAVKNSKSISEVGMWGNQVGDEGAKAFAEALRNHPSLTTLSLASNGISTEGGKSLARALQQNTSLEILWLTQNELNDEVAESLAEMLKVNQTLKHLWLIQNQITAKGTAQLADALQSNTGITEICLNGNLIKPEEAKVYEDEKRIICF
In short: (§1)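 HEK-Blue hNOD1 or hNOD2 cells preincubated with compound 3 h, then stimulated 20 h with C12-iE-DAP 50 ng/mL (NOD1) or MDP 100 ng/mL (NOD2); SEAP in supernatant quantified. Primary screen at 10 μM, hits repeated in triplicate; IC50 from dose-response, mean ± SD (n = 3), only for compounds reaching ≥50% inhibition at the screening concentration.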

[2] = target: T1, Nucleotide-binding oligomerization domain-containing protein 1 (Homo sapiens); experiment: Antagonist activity at human NOD1 expressed in HEK-blue cells assessed as inhibition of C12-iE-DAP-stimulated cell activation at 5 uM preincubated for 3 hrs followed by C12-iE-DAP addition measured after 20 hrs by SEAP reporter gene assay
[3] = target: T2, Nucleotide-binding oligomerization domain-containing protein 1 (Homo sapiens, UniProt Q9Y239); experiment: Antagonist activity at human NOD1 expressed in HEK-blue cells assessed as inhibition of C12-iE-DAP-stimulated cell activation preincubated for 3 hrs followed by C12-iE-DAP addition measured after 20 hrs by SEAP reporter gene assay; in short: as §1
T2 sequence (Q9Y239 whole entry): T1 sequence (whole entry)

[4] = target: T3, Nucleotide-binding oligomerization domain-containing protein 2 (Homo sapiens, UniProt Q9HC29); experiment: Antagonist activity at human NOD2 expressed in HEK-Blue cells assessed as inhibition of MDP-stimulated cell activation at 10 uM preincubated for 3 hrs followed by MDP addition measured after 20 hrs by SEAP reporter gene assay; in short: as §1
T3 sequence (Q9HC29 whole entry, the tested form may be a part): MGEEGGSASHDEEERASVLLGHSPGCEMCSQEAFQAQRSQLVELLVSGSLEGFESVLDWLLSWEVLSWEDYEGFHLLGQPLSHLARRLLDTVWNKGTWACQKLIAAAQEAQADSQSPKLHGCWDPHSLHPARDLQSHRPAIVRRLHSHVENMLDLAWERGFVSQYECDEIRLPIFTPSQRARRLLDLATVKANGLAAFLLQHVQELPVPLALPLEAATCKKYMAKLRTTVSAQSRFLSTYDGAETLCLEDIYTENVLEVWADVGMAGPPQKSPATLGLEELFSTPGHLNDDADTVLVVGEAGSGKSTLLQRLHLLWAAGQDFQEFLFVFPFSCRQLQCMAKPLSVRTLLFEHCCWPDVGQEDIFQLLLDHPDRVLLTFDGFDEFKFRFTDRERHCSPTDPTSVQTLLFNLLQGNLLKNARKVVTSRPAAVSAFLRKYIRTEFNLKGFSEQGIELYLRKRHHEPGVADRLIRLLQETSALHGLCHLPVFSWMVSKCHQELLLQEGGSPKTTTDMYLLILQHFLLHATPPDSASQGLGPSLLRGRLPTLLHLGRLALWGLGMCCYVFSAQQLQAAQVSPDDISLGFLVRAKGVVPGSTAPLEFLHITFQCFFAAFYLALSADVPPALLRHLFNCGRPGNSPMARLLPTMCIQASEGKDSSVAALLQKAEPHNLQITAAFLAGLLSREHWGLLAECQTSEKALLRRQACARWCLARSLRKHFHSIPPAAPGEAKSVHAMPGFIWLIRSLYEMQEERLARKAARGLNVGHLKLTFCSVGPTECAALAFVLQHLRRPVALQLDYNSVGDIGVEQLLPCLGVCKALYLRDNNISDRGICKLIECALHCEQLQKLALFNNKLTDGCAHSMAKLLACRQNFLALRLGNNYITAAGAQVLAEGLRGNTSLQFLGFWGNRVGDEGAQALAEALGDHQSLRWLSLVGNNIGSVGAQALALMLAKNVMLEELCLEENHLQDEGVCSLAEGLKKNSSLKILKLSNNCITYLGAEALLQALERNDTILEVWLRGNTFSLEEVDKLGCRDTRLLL

[5] = target: T3, Nucleotide-binding oligomerization domain-containing protein 2; experiment: Antagonist activity at human NOD2 expressed in HEK-Blue cells assessed as inhibition of MDP-stimulated cell activation at 5 uM preincubated for 3 hrs followed by MDP addition measured after 20 hrs by SEAP reporter gene assay
[6] = target: T3, Nucleotide-binding oligomerization domain-containing protein 2; experiment: Antagonist activity at human NOD2 expressed in HEK-Blue cells assessed as inhibition of MDP-stimulated cell activation preincubated for 3 hrs followed by MDP addition measured after 20 hrs by SEAP reporter gene assay; in short: as §1

| Structure (SMILES) | inhibition [1] [%] | inhibition [2] [%] | IC50 [3] [µM] | inhibition [4] [%] | inhibition [5] [%] | IC50 [6] [µM] |
| --- | --- | --- | --- | --- | --- | --- |
| COC(=O)CC[C@H]1NC(=O)c2cc(Oc3cccc(N(C)C)c3)c(NC(=O)COCc3ccc(Br)cc3)cc2NC1=O | 93.9 | 91 | 0.58 | 95.2 | 85 | 1.19 |
| COC(=O)CC[C@H]1NC(=O)c2cc(Oc3cccc(N(C)C)c3)c(NC(=O)COCc3ccc(C(C)(C)C)cc3)cc2NC1=O | 73.3 | 67.7 | 1.96 | 75.7 | 75.2 | 2.39 |
| COC(=O)CC[C@H]1NC(=O)c2cc(Oc3ccc(Cl)c(N(C)C)c3)c(NC(=O)COCc3ccccc3)cc2NC1=O | 73 | 58.2 | 2.9 | 78.1 | 59.9 | 3.55 |
| CCCCN(CCCC)C(=O)CC[C@H]1NC(=O)c2cc(Oc3cccc(N(C)C)c3)c(NC(=O)COCc3ccccc3)cc2NC1=O | 82 | 81.8 | 1.3 | 88.6 | 85 | 1.32 |
| CN(C)c1cccc(Oc2cc3c(cc2NC(=O)COCc2ccccc2)NC(=O)[C@@H](CCC(=O)NC(C)(C)C)NC3=O)c1 | 87.6 | 80.3 | 1.11 | 92.1 | 80.3 | 2.27 |
| COC(=O)CC[C@H]1NC(=O)c2cc(Oc3cc(Cl)cc(N(C)C)c3)c(NC(=O)COCc3ccccc3)cc2NC1=O | 4.89 | 47.1 | – | 56.5 | 54.9 | 5.05 |
| COC(=O)CC[C@H]1NC(=O)c2cc(Oc3cccc(N(C)C)c3)c(NC(=O)COCc3cccc(F)c3)cc2NC1=O | 89.8 | 83.9 | 1.37 | 82.9 | 67 | 4.02 |
| COC(=O)CC[C@H]1NC(=O)c2cc(Oc3cccc(N(C)C)c3)c(NC(=O)COCc3ccc(Cl)cc3)cc2NC1=O | 90.6 | 90.7 | 0.61 | 90.7 | 86.3 | 1.24 |
| COC(=O)CC[C@H]1NC(=O)c2cc(Oc3cc(N(C)C)c(Cl)c(Cl)c3Cl)c(NC(=O)COCc3ccccc3)cc2NC1=O | 11.1 | 16.2 | – | 17.4 | 11.1 | – |
| CN(C)c1cccc(Oc2cc3c(cc2NC(=O)COCc2ccccc2)NC(=O)[C@@H](CCC(=O)N2CCCCC2)NC3=O)c1 | 86.7 | 82.8 | 1.11 | 80.6 | 63.3 | 2.99 |
| CCCNC(=O)CC[C@H]1NC(=O)c2cc(Oc3cccc(N(C)C)c3)c(NC(=O)COCc3ccc(Cl)cc3)cc2NC1=O | 47.6 | 52.9 | – | 44.6 | 37.6 | – |
| CN(C)c1cccc(Oc2cc3c(cc2NC(=O)COCc2ccccc2)NC(=O)[C@@H](CCC(=O)N2CCCC2)NC3=O)c1 | 82 | 73.2 | 2.37 | 75.6 | 58.2 | 3.79 |
| COC(=O)CC[C@H]1NC(=O)c2cc(Oc3ccc(Cl)c(N(C)C)c3)c(NC(=O)COCc3ccc(Cl)cc3)cc2NC1=O | 55.1 | 71.8 | 1.55 | 79 | 82.2 | 1.02 |
| COC(=O)CC[C@H]1NC(=O)c2cc(Oc3cccc(N(C)C)c3)c(NC(=O)COCc3ccc4ccccc4c3)cc2NC1=O | – | 77.7 | 1.61 | – | 70.9 | 1.58 |
| CCCCCCCCCCCCNC(=O)CC[C@H]1NC(=O)c2cc(Oc3cccc(N(C)C)c3)c(NC(=O)COCc3ccccc3)cc2NC1=O | 48.2 | 37.1 | – | 23.1 | 29.1 | – |
| COC(=O)CC[C@H]1NC(=O)c2cc(Oc3cccc(N(C)C)c3)c(NC(=O)COCc3ccc(F)cc3Cl)cc2NC1=O | 38.6 | 20.1 | – | 13.5 | 12.8 | – |
| COC(=O)CC[C@H]1NC(=O)c2cc(Oc3cccc(N(C)C)c3Cl)c(NC(=O)COCc3ccc(Cl)cc3)cc2NC1=O | 0.08 | 21.9 | – | 15.7 | 15.7 | – |
| COC(=O)CC[C@H]1NC(=O)c2cc(Oc3cccc(N(C)C)c3)c(NC(=O)COCc3ccc(C(F)(F)F)cc3)cc2NC1=O | 90.7 | 89.8 | 0.94 | 91.9 | 89 | 0.87 |
| CCCCCCCCCCCCCCCCNC(=O)CC[C@H]1NC(=O)c2cc(Oc3cccc(N(C)C)c3)c(NC(=O)COCc3ccccc3)cc2NC1=O | 27.5 | 10.6 | – | -7.1 | -4.77 | – |
| COC(=O)CC[C@H]1NC(=O)c2cc(Oc3cc(N(C)C)ccc3Cl)c(NC(=O)COCc3ccccc3)cc2NC1=O | 29.3 | 24.8 | – | 7.26 | 11 | – |
| CCCCNC(=O)CC[C@H]1NC(=O)c2cc(Oc3cccc(N(C)C)c3)c(NC(=O)COCc3ccccc3)cc2NC1=O | 86 | 81.8 | 1.29 | 71.6 | 60.5 | 2.88 |
| CCCNC(=O)CC[C@H]1NC(=O)c2cc(Oc3cccc(N(C)C)c3)c(NC(=O)COCc3ccc(F)cc3)cc2NC1=O | 80.1 | 68 | 2.81 | 48.8 | 30.8 | – |
| COC(=O)CC[C@@H]1NC(=O)c2cc(Oc3cccc(N(C)C)c3)c(NC(=O)COCc3ccc(C(F)(F)F)cc3)cc2NC1=O | – | 89.6 | 0.58 | – | 87.8 | 0.59 |
| CCCNC(=O)CC[C@H]1NC(=O)c2cc(Oc3cccc(N(C)C)c3)c(NC(=O)COCc3ccc(Br)cc3)cc2NC1=O | 50.5 | 50.2 | – | 31 | 40.3 | – |
| COC(=O)CC[C@H]1NC(=O)c2cc(Oc3cc(Cl)c(Cl)c(N(C)C)c3Cl)c(NC(=O)COCc3ccccc3)cc2NC1=O | 65.3 | 79.8 | 1.33 | 34 | 55.9 | 3.78 |
| COC(=O)CC[C@H]1NC(=O)c2cc(Oc3cccc(N4CCCC4)c3)c(NC(=O)COCc3ccc(Cl)cc3)cc2NC1=O | 86.6 | 80.9 | 1.39 | 94 | 86 | 1.5 |
| COC(=O)CC[C@H]1NC(=O)c2cc(Oc3cccc(N(C)C)c3Cl)c(NC(=O)COCc3ccccc3)cc2NC1=O | 44.2 | 55.8 | – | 46 | 44.6 | – |
| CN(C)C(=O)CC[C@H]1NC(=O)c2cc(Oc3cccc(N(C)C)c3)c(NC(=O)COCc3ccccc3)cc2NC1=O | 68 | 43.1 | 4.95 | 35.5 | 31 | – |
| C[C@@H]1NC(=O)c2cc(Oc3cccc(N(C)C)c3)c(NC(=O)COCc3ccc(C(F)(F)F)cc3)cc2NC1=O | – | 73.8 | 1.93 | – | 64.5 | 0.94 |
| COC(=O)CC[C@H]1NC(=O)c2cc(Oc3cccc(N(C)C)c3)c(NC(=O)COCc3ccc(OC)cc3)cc2NC1=O | 21.6 | 8.57 | – | 56.5 | 34.1 | 9.51 |
